Consider 86 compounds from PubChem BioAssay AID493160 (Sanford-Burnham Center for Chemical Genomics, 2011).

Structures are written as SMILES. About 540 (0.16%) of roughly 340,000 compounds were called active. Many of the other results were omitted from the sample, so actives are more common in it than they were. Values without a mark were called inactive.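 The calls were made as follows: active = inhibition above about 35% when tested at 20 µM (limit read from the data); inactive = the rest.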

Sequence of Hexokinase HKDC1 (Homo sapiens) (Q2TB90 whole entry, looked up): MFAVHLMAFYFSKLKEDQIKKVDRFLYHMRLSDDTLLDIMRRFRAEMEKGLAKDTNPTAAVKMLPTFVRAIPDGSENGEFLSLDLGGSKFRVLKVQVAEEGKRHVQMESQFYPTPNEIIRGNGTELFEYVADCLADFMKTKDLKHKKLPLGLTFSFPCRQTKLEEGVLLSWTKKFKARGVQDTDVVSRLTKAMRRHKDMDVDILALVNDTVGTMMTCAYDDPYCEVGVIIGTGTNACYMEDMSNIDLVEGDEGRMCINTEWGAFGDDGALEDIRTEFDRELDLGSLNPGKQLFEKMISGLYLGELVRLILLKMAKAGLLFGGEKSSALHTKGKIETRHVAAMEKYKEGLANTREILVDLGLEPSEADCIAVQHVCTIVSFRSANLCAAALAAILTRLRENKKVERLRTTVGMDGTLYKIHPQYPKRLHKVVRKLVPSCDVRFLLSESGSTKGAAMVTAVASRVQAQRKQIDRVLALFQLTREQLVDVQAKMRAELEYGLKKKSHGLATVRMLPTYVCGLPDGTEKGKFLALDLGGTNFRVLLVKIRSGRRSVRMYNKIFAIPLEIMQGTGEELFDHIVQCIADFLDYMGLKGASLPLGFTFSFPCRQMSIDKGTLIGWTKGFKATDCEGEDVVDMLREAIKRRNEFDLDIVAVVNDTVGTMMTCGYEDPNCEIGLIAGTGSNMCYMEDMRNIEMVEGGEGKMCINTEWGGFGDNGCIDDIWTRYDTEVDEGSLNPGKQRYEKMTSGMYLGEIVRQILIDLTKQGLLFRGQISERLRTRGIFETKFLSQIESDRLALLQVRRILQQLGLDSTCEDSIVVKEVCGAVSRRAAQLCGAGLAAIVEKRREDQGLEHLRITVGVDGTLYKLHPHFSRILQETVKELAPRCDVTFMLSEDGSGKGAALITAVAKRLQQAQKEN

This assay addresses Hexokinase HKDC1 (Homo sapiens) (UniProt Q2TB90). As to the kind of experiment: blockers of human HKDC1 enzyme activity – biochemical, fluorescence, uHTS, primary screen (AID 493160).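 Also: plate controls were DMSO wells with enzyme for no effect and DMSO wells lacking enzyme for full effect.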 The following applies: recombinant HKDC1, G6PDH/diaphorase resazurin coupled fluorescence; at 20 µM; hits give high values. The gist of the method: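 Incubation: 90 min at room temperature in dark / Material: recombinant HKDC1 (HK5) hexokinase enzyme, produced in-house / Quantity: enzyme 5 µg/mL final / Compound: one dose of 20 µM, 1% DMSO / Reagent: glucose and ATP substrates / Buffer or medium: Tris pH 8.0 buffer with MgCl2, Tween-20, BSA, BME / Technique: resorufin fluorescence at 613 nm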
(In general: Alamar Blue is a resazurin reagent that responds to reducing activity.)
Consider `COc1ccc(C(=O)COC(=O)Cn2cnc3c2c(=O)n(C)c(=O)n3C)c(OC)c1`, for which the inhibition (in general, the change of the read-out against control, counted positive when it falls) was -0.76%.
To `Cc1c(-c2ccccc2)cn2c1-c1ccc(C)n1CC2` belongs 1.47%; to `CC1Cc2ccccc2N1S(=O)(=O)c1cccc(C(=O)OCC(=O)N2CCOCC2)c1` (stereo unspecified), -4.82%.
Consider `CCCC(=O)N1CCC(CCC(=O)NC2CC2)CC1`, for which the inhibition was -4.77%.
To `CC(CNC(=O)c1ccc(N)cc1)NC(=O)c1ccc(N)cc1` (stereo unspecified) belongs -6.68%; to `Cc1cc(C)n2nc(C(=O)OCC(=O)N(C)CC(=O)Nc3ccc(F)cc3)nc2n1`, -5.6%; to `CC1(C)CC(=O)C=C(c2ccc3ncccc3c2)C1`, 11.6%.
To `N/C(=N\c1nc2ccccc2o1)NC(=O)C(Cc1ccccc1)N1C(=O)c2ccccc2C1=O` (stereo unspecified) belongs -5.13%; to `Cc1cc(C)c2oc(C(=O)Nc3ccc(S(=O)(=O)Nc4nccc(C)n4)cc3)cc(=O)c2c1`, 0.48%.
As to `O=C(NC1=CC(=O)c2ccccc2C1=O)c1ccccc1`, the inhibition is 54.1% (active).
To `O=C(Nc1cc(S(=O)(=O)N2CCOCC2)ccc1Cl)c1cc(=O)c2ccccc2o1` belongs 12.4%; to `CCN(C[C@H]1N[C@@](Cc2ccccc2)(C(=O)OC)[C@H]2C(=O)N(Cc3ccccc3)C(=O)[C@@H]12)C(=O)c1ccc(C)cc1`, -6.61%.
Then `O=C1COc2ccc(S(=O)(=O)Nc3ccc(OC(F)(F)F)cc3)cc2N1`, with 2.53%; and `Cn1nc(C(F)(F)F)cc1-c1ccc(/C=C(\C#N)C(=O)c2cccc(C(F)(F)F)c2)s1`, with 13.8%.
To `COc1ccc(OCCCC(=O)Oc2ccc(OC)cc2)cc1` belongs -15%; to `Cc1cc(C)c(S(=O)(=O)N2CCOCC2)cc1C`, -10.1%; to `O=C(O)c1ccc(NS(=O)(=O)c2ccc3c(c2)C(=O)c2cc(S(=O)(=O)Nc4ccc(C(=O)O)cc4)ccc2-3)cc1`, 2.22%.
Consider `O=C(c1cccnc1)N(c1cc2sc(=O)oc2c2ccccc12)S(=O)(=O)c1ccccc1`, for which the inhibition was 38.2% (active).
Then `Cn1c2ccccc2c2cc(/C=C(\NC(=O)c3ccccc3)C(=O)NCC(=O)O)ccc21`, with -5.19%; and `COc1ccc(-c2csc3ncnc(Oc4ccc5c(C)cc(=O)oc5c4)c23)cc1`, with 6.07%.
Then `COc1cc(OC)c(C(=O)NCc2ccc3c(c2)OCO3)cc1OC`, with -0.69%.
To `CN1c2ccc(C=O)c3c(C=O)ccc(c23)N(C)C1(C)C` belongs 36.4% (active).
As to `O=c1ccc2c(-c3ccccc3S(=O)(=O)O)c3ccc(O)c(O)c3oc-2c1O`, the inhibition was 38.4% (active).
Then `O=C(Cc1ccc(NC(=O)C2CCCN(C(=O)C3CCCCC3)C2)cc1)Nc1cccc(C(=O)N2CCCCC2)c1` (stereo unspecified), with -3.33%; and `COCCCNC(NC(=O)c1ccc(OC)cc1)C(Cl)(Cl)Cl` (stereo unspecified), with -2.25%.
In the case of `COc1ccc(C(CCN(Cc2ccc(OC)c(OC)c2)C(=O)CCl)c2ccccc2)cc1` (stereo unspecified), the inhibition was 35.4% (active).
Then `COc1ccccc1N(C(=O)Cn1nnc2ccccc21)C(C(=O)NCc1ccco1)c1ccc(C)o1` (stereo unspecified), with -6.23%; and `O=C(C1CCN(S(=O)(=O)c2cnc[nH]2)CC1)N1CCN(Cc2ccc3c(c2)OCO3)CC1`, with 0.71%; and `COC(=O)c1c(C)c(C)nc(N)c1C#N`, with 3.54%.
Consider `CCOc1ccc(N2C(=O)CN(c3cccc4ccccc34)C2=S)cc1`, for which the inhibition was -10.4%.
To `COc1ccccc1CNS(=O)(=O)c1ccc(C)cc1` belongs -4.09%; to `COc1ccc2[nH]c3c(c2c1)CCN1C(=O)C(CC(=O)NCc2cccc(C(F)(F)F)c2)C[C@H](C(=O)N2CCOCC2)[C@@]31C` (stereo partly specified), 5.85%; to `Cc1ccsc1C(=O)OCC(=O)c1cc(C)n(CC2CCCO2)c1C` (stereo unspecified), 1.95%.
Then `O=C(CSc1ccc(-c2ccco2)nn1)NCc1ccc2c(c1)OCO2`, with -3.81%.
To `COc1ccc(N(CC(=O)N/N=C/c2cccc3c2OCCO3)S(=O)(=O)c2ccc(NC(C)=O)cc2)cc1` belongs 38.1% (active); to `CCOc1cc(NC(=S)NCCCN(C)C)c(OCC)cc1NC(=O)C1CC1`, -8.33%; to `CC(Cc1cccs1)N(Cc1ccc(Cl)cc1)C(=O)c1ccncc1` (stereo unspecified), 3.31%.
On to `Cc1ccc(OS(=O)Nc2cccc3nccnc23)cc1` (stereo unspecified), for which the inhibition was 6.4%.
Then `O=C1C(=O)N(CCCN2CCOCC2)C(c2ccc([N+](=O)[O-])cc2)/C1=C(\O)c1ccc2c(c1)OCCO2` (stereo unspecified), with -4.72%; and `CCn1cc(C(=O)NCc2ccc3c(c2)OCO3)c2cc(OC)c(OC)cc2c1=O`, with 37.8% (active).
Then `COc1nnc(-c2ccc(C)c(S(=O)(=O)N(C)C)c2)c2ccccc12`, with -2.23%; and `CCOC(=O)c1ccc2c(c1)nc(SCC(=O)NC(C)C)n2CC`, with -4.33%.
To `CC(C)C[C@H](NC(=O)N1CC(=O)Nc2ccccc21)C(=O)N[C@H](Cc1ccccc1)C(=O)O` belongs -0.33%; to `COc1ccc(CCNC(=O)C(Sc2ccccn2)c2ccccc2)cc1OC` (stereo unspecified), -5.11%; to `O=C(/C=C/c1cccc(C(F)(F)F)c1)N1CCN(c2ccccn2)CC1`, 3.47%.
Turning to `CCN(CC)C(=O)[C@H]1CC(CC(=O)NCc2ccco2)C(=O)N2CCc3c([nH]c4ccccc34)[C@]12C` (stereo partly specified), the inhibition is -4.97%.
With `CC(C)(C)Nc1c(N)c(=O)oc2ccccc12`, the inhibition was 44.6% (active).
Then `Cc1cc(Cl)ccc1C(=O)C1CCCN(C(=O)CCN2CCCO2)C1` (stereo unspecified), with -7.55%; and `Cc1onc(-c2ccc(Cl)cc2)c1-c1ccnn1S(=O)(=O)c1ccc(Cl)cc1`, with 0.4%; and `COc1cc2c3c(c1)/C(=C1/SC(=S)NC1=O)C(=O)N3C(C)(C)C=C2C`, with -4.38%.
Then `S=C(Nc1cccc(Br)c1)N1CCn2cccc2C1c1cccnc1` (stereo unspecified), with 4.07%; and `CCn1cc(C(=O)OCC(=O)Nc2cccc(C)c2)c(=O)c2ccc(C)nc21`, with -3.21%.
To `COCc1c(C(=O)N/N=C\c2cccnc2)nnn1-c1nonc1N` belongs -3.41%; to `CCOC(=O)CSc1nncc2ccc(OC)c(OC)c12`, -9.31%.
On to `CCCCN(C(=O)c1ccc2ccccc2c1)c1c(N)n(CCCC)c(=O)[nH]c1=O`, for which the inhibition was -1.92%.
Then `Fc1ccccc1OCCSc1nc2ccccc2o1`, with 7.74%.
Then `O=S(=O)(Nc1ccc(O)c2ccccc12)c1ccc(OC(F)(F)F)cc1`, with 52% (active); and `Cc1cc(-c2n[nH]c(=S)n2/N=C/C(Br)=C/c2ccccc2)n[nH]1`, with 29.1%.
Then `CC1CCCC(NC(=O)COC(=O)[C@@H]2CC(O)CN2S(=O)(=O)c2ccc3c(c2)OCCO3)C1C` (stereo partly specified), with -2.96%; and `CCCc1nc2oc3c(OCC)ncnc3c2c2c1COC(C)(C)C2`, with 37.7% (active).
Turning to `COc1ccc2c(c1)c(=Cc1ccc(N(C)C)cc1)c1cc(-c3ccccc3)[n+](C)n12`, the inhibition was 43.2% (active).
Then `Cc1ccc(-c2cnc(NC(=O)CCC(=O)N(C)Cc3ccccc3)n2C)cc1`, with -3.47%; and `CC1CC(C)CN(C(=O)CSc2nnc(CSc3ncccn3)n2C)C1` (stereo unspecified), with -4.12%; and `CCOC(=O)C(C)n1nc(-c2ccccc2)c2ccccc2c1=O` (stereo unspecified), with -7.97%.
To `Nc1c(NCCc2ccccc2)c2ccccc2oc1=O` belongs -1.28%.
As to `CC(C)(C)c1cc(CN2CCN(CCC#N)CC2)cc(C(C)(C)C)c1O`, the inhibition was 3.39%.
Then `Cc1ccc(S(=O)(=O)NC(=O)COc2ccccc2C)cc1`, with -6.13%.
To `COc1ccc(NC(=O)CCC(=O)Nc2cc(OC)c(NC(=O)c3ccco3)cc2OC)c(OC)c1` belongs 1.97%; to `Cc1nc2ccc(N)nc2nc1C`, -5.39%; to `Cc1cc(C(=O)CCl)c(C)n1CC1COc2ccccc2O1` (stereo unspecified), 38.2% (active).
To `CC(=O)N1CC(=O)N(CC(=O)Nc2ccc(Br)cc2)C1=S` belongs -1.64%.
In the case of `CC1(C)OC(=O)C(=CSc2ccc(C(C)(C)C)cc2)C(=O)O1`, the inhibition was -2.23%.
To `Cc1nn(C)cc1S(=O)(=O)N1CCN(c2ccc(F)cc2)CC1` belongs -0.86%; to `COc1ccc(CNC(=O)CCN2C(=O)c3ccccc3C2=O)cc1`, 0.43%; to `CC(C)(C)OC(=O)N(Cc1ccccc1)Cc1ccc(OCc2cccc(NC(=O)c3ccccc3)c2)cc1`, -0.76%.
Then `CC(C)N(Cc1nnc(-c2ccccc2Br)o1)C(=O)c1cc(Cl)nc2ccccc12`, with 0.82%; and `O=C(Nc1cc(-c2nn(CC(=O)N3CCCCC3)c(=O)c3ccccc23)ccc1N1CCOCC1)c1ccc(Cl)cc1`, with -2.81%.
To `C=C(C)c1cccc(C(C)(C)NC(=O)NCCN(CC)CC)c1` belongs 13%; to `Cc1cc[n+](-c2[nH]c(=O)sc2/C=N/NC(=O)c2ccccc2[O-])cc1C`, -1.94%.
Regarding `COc1cc(CO)ccc1OCC(=O)Nc1cccc2ccccc12`, the inhibition was -1.93%.
Then `O=C(CC1NCCc2ccccc21)Nc1cccc(Cl)c1` (stereo unspecified), with 8.29%; and `CCC(C)CN1CCC(CO)(Cc2ccccc2Cl)CC1` (stereo unspecified), with -10.2%.
To `COc1ccc(C(C)C)cc1S(=O)(=O)Nc1ncn[nH]1` belongs -3.49%; to `CCC(C)NC(=O)c1cc(Cl)ccc1OC` (stereo unspecified), -12.3%.
With `COc1cc(NC(=O)C2=C(C)OCCS2)c(Cl)cc1C(=O)NCCN1CCN(C)CC1`, the inhibition was -3.87%.
Then `Cc1cccc(-n2c(SCC(=O)Nc3cccc(S(=O)(=O)NC4=NCCCCC4)c3)nc3ccccc3c2=O)c1C`, with 1.69%.
